# Screens deposited in PubChem BioAssay by several laboratories.
# M1 antagonist: antagonists of rat M1 muscarinic receptor; P08482; CHO-M1 cells, Fluo-4 calcium, ACh EC80 antagonist mode; hits give low values; B-score at 10 µM; hit rate 3.4% among 64,000;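 active means calcium fluorescence response, raw or row-and-column corrected B-score, differing from the plate sample mean either way at a set confidence level, mostly lower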
# M1 agonist: agonists of M1 muscarinic receptor; CHO-M1 cells, Fluo-4 calcium fluorescence, agonist mode; hits give high values; B-score at 10 µM; hit rate 3% among 64,000;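 active means fluorescence rise, raw or as B-score row- and column-corrected plate score, outside the 99.7% band of its plate's samples, either direction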
# S1P1 ag-PAM: activates or potentiates agonism at human S1P1 receptor; activation, % at 9.5 µM; AID 449; P21453; S1P1 CRE-bla cells, forskolin, beta-lactamase FRET, potentiator mode; S1P1 agonist co-added at EC20, 2 nM; 100% = saturating reference agonist, 0% = basal; hit rate 0.57% among 56,000;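 active means activation above a cutoff set at the mean activation of all tested compounds plus 3 SD, cut at about 54% in these data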;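 further: forskolin at 4 µM as EC80 and the EC20 agonist is SEW2871; 100% = SEW2871 at its EC100 plus forskolin at EC80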
# D1 mod: allosteric modulators of human D1 dopamine receptor. P21728. HEK293 D1, CRE-luciferase, dopamine EC30 potentiation; actives deviate in either direction. B-score at 10 µM. hit rate 5.9% among 58,000. AID 641;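 active means luminescence count or its row- and column-corrected plate score outside the 99.7% band of the plate's sample wells, on either side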
# Target sequence (P21728 whole entry, looked up): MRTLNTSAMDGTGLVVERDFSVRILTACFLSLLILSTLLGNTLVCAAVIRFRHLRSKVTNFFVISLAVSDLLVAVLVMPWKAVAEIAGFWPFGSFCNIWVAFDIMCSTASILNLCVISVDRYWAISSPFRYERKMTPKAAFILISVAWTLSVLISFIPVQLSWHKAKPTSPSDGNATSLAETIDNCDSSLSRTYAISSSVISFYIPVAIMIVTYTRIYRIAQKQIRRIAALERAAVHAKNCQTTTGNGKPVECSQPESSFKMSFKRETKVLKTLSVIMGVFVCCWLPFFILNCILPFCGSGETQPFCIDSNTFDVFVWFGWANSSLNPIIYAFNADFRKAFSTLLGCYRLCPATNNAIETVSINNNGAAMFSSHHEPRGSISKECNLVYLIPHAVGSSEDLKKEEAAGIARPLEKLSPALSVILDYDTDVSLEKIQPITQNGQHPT
# S1P3 agonist: S1P3 (human) receptor agonism; Q99500; S1P3 NFAT-BLA reporter cells, FRET ratio; relative to 1 µM S1P, basal subtracted; hit rate 0.1% among 60,000; activation, % at 4.5 µM;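 active means activation above the screen-wide mean plus 3 SD, cut at about 4.5% in these data, passing the limit was not always enough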
#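 material = human S1P3 NFAT-BLA reporter CHO cells | schedule = 4 h compound at 37 °C, 2 h substrate at RT | measured by = fluorescent BLA substrate, ex 405 nm, em 460/535 nm ratio | controls = 1 µM S1P reference | replication = primary once, confirmation triplicate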
# TNAP act mid DEA: human TNAP activation, intermediate phosphate acceptor | purified TNAP, CDP-star luminescence, 100 mM DEA, 30 min; hits give high values; scale: 0 levamisole-inhibited, 1 vehicle-only enzyme | activation factor at 20 µM | 64,000 tested, under 10 active | AID 813;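 active means activation factor of at least 2 at 20 µM, relative to controls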
# D1 mod confirm: confirmation of human D1 dopamine receptor allosteric modulators. shares compounds with D1 mod. HEK293 D1 CRE-luciferase, dopamine EC30 potentiation; hits give high values. luminescence at 10 µM. hit rate 88% among 2,200. AID 642;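 active means luminescence in either of two replicates above the same-plate mean plus 3 SD of the low-dose dopamine control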
# D1 ag no DA: activates D1 CRE-luciferase signal without dopamine present; shares compounds with D1 mod; HEK293 D1 CRE-luciferase, luminescence, no dopamine; hits give high values; luminescence at 10 µM; hit rate 0.8% among 1,900; AID 646; in the data active means luminescence above about 3900
# Isoprot counter: alters isoproterenol CRE-luciferase response in HEK293 cells. shares compounds with D1 mod. HEK293 D1 CRE-luciferase, isoproterenol EC30 counter-screen; hits give high values. luminescence at 10 µM. hit rate 63% among 2,200. AID 647;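 active means luminescence in either replicate above plate mean of wells with a partly effective reference agonist dose plus 3 SD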;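 further: isoproterenol raises cAMP through native beta-adrenoceptor Gs so signal bypasses D1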
# * marks the source's active call; other numbers are inactive results; · = no result given. In the library only some 11% were active in any assay of this set; here they are far more common.
SMILES,M1 antagonist,M1 agonist,S1P1 ag-PAM,D1 mod,S1P3 agonist,TNAP act mid DEA,D1 mod confirm,D1 ag no DA,Isoprot counter
Cc1cc2cc(CN(C(=O)C3CC3)C3CCCC3)c3nnnn3c2cc1C,0.14,-0.28,-4,2.3,0,0.9,·,·,·
CCOc1ccc(CCNS(=O)(=O)c2cccc3nsnc23)cc1OCC,0.28,0.43,-16,19*,-1,0.9,19296*,1552,4780*
Cc1cc(C)c2c(c1)-c1cc(C)nn1C(c1ccc3c(c1)OCO3)N2 (stereo not given),-0.14,0.88,-18,4.4*,-1,1,10424*,·,2824*
CC(OC(=O)c1ccco1)C(=O)NCc1cccs1 (stereo not given),0.55,-0.2,-22,·,-1,0.9,·,·,·
Cc1cc(C)c(C)c(OCCOCCN2CCOCC2)c1,-0.25,1.2,-22,-0.44,-1,1,·,·,·
CCc1n[nH]c2c1/C(=N\O)CC(c1ccccc1)C2 (stereo not given),-0.13,1.1,14,4.3*,0,0.9,7364*,1120,2680
Cc1cc(C(=O)CSc2nnc(-c3ccccc3)n2C)c(C)n1C,0.55,0.42,3,·,-1,0.8,·,·,·
COc1cccc(NC2=NCC(=O)N2Cc2cccs2)c1,0.041,0.69,·,4.2*,·,1,8816*,1624,2532
O=C(O)CCCNCc1ccccc1F,0.42,0.72,·,-1.3,·,0.9,·,·,·
COc1ccc(N(CC(=O)Nc2cc(OC)ccc2OC)S(=O)(=O)c2c(C)nn(C)c2C)cc1,-0.89,-0.8,-52,8.7*,22,0.9,14244*,1416,4064*
Nc1c(C(=O)c2ccc(F)cc2)oc2ccccc12,0.018,0.065,5,11*,-2,·,24288*,1764,3684*
CN=C1c2ccccc2CN1c1cccc(C(=O)OC)c1,-0.55,0.96,1,13*,-2,0.9,19796*,1756,3916*
CC1CC(C)CN(C(=O)CSCC(=O)Nc2nc(-c3cccs3)cs2)C1 (stereo not given),-0.096,-0.59,9,·,0,0.9,·,·,·
COC(=O)COc1nsnc1N1CCOCC1,-0.51,-0.015,4,2.3*,0,0.9,6088*,·,2408
O=C(CN1CCCCCC1)NCCc1ccc(F)cc1,-0.71,-0.0044,-12,-0.14,-1,1,·,·,·
O=C(c1ccco1)N1CCN(Cc2cccc(F)c2)CC1,-0.12,-1.1,·,-0.19,-1,1,·,·,·
Cn1c(CN2CCCC2)nc2cc(NC(=O)Nc3ccccc3)ccc21,-1.6,0.22,9,-2.5,-1,1,·,·,·
COc1cc2c(cc1OC)-c1cc(N3CCCCCC3)nc(=O)n1CC2,0.17,-0.31,-78,3.9*,2,1,21696*,2196,10616*
CCCc1[nH]nc2c1C(c1ccccc1OC)C(C#N)=C(N)O2 (stereo not given),-0.0041,0.29,-15,1.3,-1,1,·,·,·
CCc1nc(NC(C)C)c2oc3ccccc3c2n1,-0.7,-1.5,·,22*,·,0.9,7576*,·,2728*
CCNc1nc(NCC)nc(OCCOC(=O)c2ccccc2)n1,1.1,-0.39,-5,6.9*,0,0.9,16012*,1704,3588*
CCOc1cc(C2C(C(=O)c3ccc(C)o3)=C(O)C(=O)N2CCc2ccccc2)ccc1O (stereo not given),-0.22,0.29,·,-0.087,·,1,·,·,·
Cc1ccc(-n2nc(-c3ccc(N)cc3)cc2N)cc1,0.97,-0.72,17,-1.4,-1,0.9,·,·,·
